Experimental data as given in ChEMBL document CHEMBL4152188, “Design, synthesis and biological evaluation of C(4) substituted monobactams as antibacterial agents against multidrug-resistant Gram-negative bacteria” (Eur J Med Chem, 2018).
Values after ≈ are worked out from the molar mass of the structure shown.

Columns and labels:
[1] = system: Escherichia coli; assay: Antibacterial activity against extended-spectrum beta-lactamase producing Escherichia coli isolate 106342 after 18 hrs in presence of BPL by CLSI broth microdilution method; assay type: functional; details: isolate 106342, 18 h
Summary of the method: (§1)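 CLSI broth microdilution against clinical isolates (ESBL E. coli, KPC-2 MDR K. pneumoniae, IMP-4 MDR P. aeruginosa; five per species). Iron limitation: Mueller-Hinton broth supplemented with 16 mg/liter 2,2'-bipyridyl to complex iron and induce iron uptake systems. Read-out: MIC.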

[2] = Elimination half life in human liver microsomes at 0.1 uM pre-incubated with compound followed by NADPH addition and measured after 60 mins by LC-MS/MS analysis; assay type: ADME, microsome; details: read-out: beta t1/2
[3] = system: Klebsiella pneumoniae; assay: Antibacterial activity against KPC-2 producing Klebsiella pneumoniae isolate 209735 after 18 hrs by CLSI broth microdilution method; assay type: functional; details: isolate 209735, 18 h
[4] = system: Klebsiella pneumoniae; assay: Antibacterial activity against KPC-2 producing Klebsiella pneumoniae isolate 212423 after 18 hrs by CLSI broth microdilution method; assay type: functional; details: isolate 212423, 18 h
[5] = system: Klebsiella pneumoniae; assay: Antibacterial activity against KPC-2 producing Klebsiella pneumoniae isolate 212229 after 18 hrs by CLSI broth microdilution method; assay type: functional; details: isolate 212229, 18 h
[6] = system: Escherichia coli; assay: Selectivity index, ratio of MIC for against extended-spectrum beta-lactamase producing Escherichia coli isolate 106342 to MIC for extended-spectrum beta-lactamase producing Escherichia coli isolate 106342 in presence of BPL; assay type: functional
[7] = system: Pseudomonas aeruginosa; assay: Antibacterial activity against IMP-4 producing Pseudomonas aeruginosa isolate 212886 after 18 hrs in presence of BPL by CLSI broth microdilution method; assay type: functional; details: isolate 212886, 18 h; summary of the method: as §1
[8] = system: Escherichia coli; assay: Selectivity index, ratio of MIC for against extended-spectrum beta-lactamase producing Escherichia coli isolate 212648 to MIC for extended-spectrum beta-lactamase producing Escherichia coli isolate 212648 in presence of BPL; assay type: functional
[9] = system: Klebsiella pneumoniae; assay: Selectivity index, ratio of MIC for against KPC-2 producing Klebsiella pneumoniae isolate 212423 to MIC for against KPC-2 producing Klebsiella pneumoniae isolate 212423 in presence of BPL; assay type: functional
[10] = system: Klebsiella pneumoniae; assay: Antibacterial activity against KPC-2 producing Klebsiella pneumoniae isolate 212232 after 18 hrs in presence of BPL by CLSI broth microdilution method; assay type: functional; details: isolate 212232, 18 h; summary of the method: as §1
[11] = system: Pseudomonas aeruginosa; assay: Selectivity index, ratio of MIC for against IMP-4 producing Pseudomonas aeruginosa isolate 212886 to MIC for against IMP-4 producing Pseudomonas aeruginosa isolate 212886 in presence of BPL; assay type: functional
[12] = system: Pseudomonas aeruginosa; assay: Antibacterial activity against IMP-4 producing Pseudomonas aeruginosa isolate 207272 after 18 hrs in presence of BPL by CLSI broth microdilution method; assay type: functional; details: isolate 207272, 18 h; summary of the method: as §1
[13] = system: Escherichia coli; assay: Antibacterial activity against extended-spectrum beta-lactamase producing Escherichia coli isolate 209285 after 18 hrs by CLSI broth microdilution method; assay type: functional; details: isolate 209285, 18 h
[14] = system: Pseudomonas aeruginosa; assay: Selectivity index, ratio of MIC for against IMP-4 producing Pseudomonas aeruginosa isolate 209321 to MIC for against IMP-4 producing Pseudomonas aeruginosa isolate 209321 in presence of BPL; assay type: functional
[15] = system: Klebsiella pneumoniae; assay: Selectivity index, ratio of MIC for against KPC-2 producing Klebsiella pneumoniae isolate 209632 to MIC for against KPC-2 producing Klebsiella pneumoniae isolate 209632 in presence of BPL; assay type: functional
[16] = system: Pseudomonas aeruginosa; assay: Antibacterial activity against IMP-4 producing Pseudomonas aeruginosa isolate 212886 after 18 hrs by CLSI broth microdilution method; assay type: functional; details: isolate 212886, 18 h
[17] = system: Pseudomonas aeruginosa; assay: Antibacterial activity against IMP-4 producing Pseudomonas aeruginosa isolate 209321 after 18 hrs by CLSI broth microdilution method; assay type: functional; details: isolate 209321, 18 h
[18] = system: Escherichia coli; assay: Selectivity index, ratio of MIC for against extended-spectrum beta-lactamase producing Escherichia coli isolate 208687 to MIC for extended-spectrum beta-lactamase producing Escherichia coli isolate 208687 in presence of BPL; assay type: functional
[19] = system: Escherichia coli; assay: Antibacterial activity against Escherichia coli isolate 210737 after 18 hrs in presence of BPL by CLSI broth microdilution method; assay type: functional; details: isolate 210737, 18 h; summary of the method: as §1
[20] = system: Pseudomonas aeruginosa; assay: Antibacterial activity against IMP-4 producing Pseudomonas aeruginosa isolate 207272 after 18 hrs by CLSI broth microdilution method; assay type: functional; details: isolate 207272, 18 h
[21] = system: Pseudomonas aeruginosa; assay: Selectivity index, ratio of MIC for against IMP-4 producing Pseudomonas aeruginosa isolate 207272 to MIC for against IMP-4 producing Pseudomonas aeruginosa isolate 207272 in presence of BPL; assay type: functional
[22] = system: Klebsiella pneumoniae; assay: Antibacterial activity against KPC-2 producing Klebsiella pneumoniae isolate 209735 after 18 hrs in presence of BPL by CLSI broth microdilution method; assay type: functional; details: isolate 209735, 18 h; summary of the method: as §1
[23] = Metabolic bioavailability in human liver microsomes at 0.1 uM pre-incubated with compound followed by NADPH addition and measured after 60 mins by LC-MS/MS analysis; assay type: ADME, microsome
[24] = system: Pseudomonas aeruginosa; assay: Antibacterial activity against IMP-4 producing Pseudomonas aeruginosa isolate 208247 after 18 hrs by CLSI broth microdilution method; assay type: functional; details: isolate 208247, 18 h
[25] = system: Escherichia coli; assay: Antibacterial activity against extended-spectrum beta-lactamase producing Escherichia coli isolate 106342 after 18 hrs by CLSI broth microdilution method; assay type: functional; details: isolate 106342, 18 h
[26] = Intrinsic clearance in mouse liver microsomes assessed per g protein at 0.1 uM pre-incubated with compound followed by NADPH addition and measured after 60 mins by LC-MS/MS analysis; assay type: ADME, microsome; details: 1 h
Summary of the method: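 Liver microsomes, 0.33 mg/mL microsomal protein, with an NADP+-regenerating system. Test article at 0.1 µM, incubated at 37°C. Samples were taken at 0, 7, 17, 30 and 60 min, and parent compound was measured by MS. Half-life, intrinsic clearance (ml/min/g protein) and MF (%) are derived from parent loss.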

[27] = system: Escherichia coli; assay: Antibacterial activity against extended-spectrum beta-lactamase producing Escherichia coli isolate 208687 after 18 hrs in presence of BPL by CLSI broth microdilution method; assay type: functional; details: isolate 208687, 18 h; summary of the method: as §1
[28] = system: Escherichia coli; assay: Antibacterial activity against extended-spectrum beta-lactamase producing Escherichia coli isolate 212648 after 18 hrs in presence of BPL by CLSI broth microdilution method; assay type: functional; details: isolate 212648, 18 h; summary of the method: as §1
[29] = system: Klebsiella pneumoniae; assay: Selectivity index, ratio of MIC for against KPC-2 producing Klebsiella pneumoniae isolate 212229 to MIC for against KPC-2 producing Klebsiella pneumoniae isolate 212229 in presence of BPL; assay type: functional
[30] = system: Escherichia coli; assay: Antibacterial activity against Escherichia coli isolate 210737 after 18 hrs by CLSI broth microdilution method; assay type: functional; details: isolate 210737, 18 h
[31] = system: Escherichia coli; assay: Selectivity index, ratio of MIC for against Escherichia coli isolate 210737 to MIC for Escherichia coli isolate 210737 in presence of BPL; assay type: functional
[32] = system: Klebsiella pneumoniae; assay: Selectivity index, ratio of MIC for against KPC-2 producing Klebsiella pneumoniae isolate 209735 to MIC for against KPC-2 producing Klebsiella pneumoniae isolate 209735 in presence of BPL; assay type: functional
[33] = system: Pseudomonas aeruginosa; assay: Antibacterial activity against IMP-4 producing Pseudomonas aeruginosa isolate 209321 after 18 hrs in presence of BPL by CLSI broth microdilution method; assay type: functional; details: isolate 209321, 18 h; summary of the method: as §1
[34] = system: Escherichia coli; assay: Antibacterial activity against extended-spectrum beta-lactamase producing Escherichia coli isolate 209285 after 18 hrs in presence of BPL by CLSI broth microdilution method; assay type: functional; details: isolate 209285, 18 h; summary of the method: as §1

Row | SMILES | MIC [1] [µg/mL] | half-life at 0.1 µM [2] [h] | MIC [3] [µg/mL] | MIC [4] [µg/mL] | MIC [5] [µg/mL] | Selectivity Index [6] | MIC [7] [µg/mL] | Selectivity Index [8] | Selectivity Index [9] | MIC [10] [µg/mL] | Selectivity Index [11] | MIC [12] [µg/mL] | MIC [13] [µg/mL] | Selectivity Index [14] | Selectivity Index [15] | MIC [16] [µg/mL] | MIC [17] [µg/mL] | Selectivity Index [18] | MIC [19] [µg/mL] | MIC [20] [µg/mL] | also measured
1 | CC(C)C(O/N=C(\C(=O)N[C@@H]1C(=O)N(S(=O)(=O)O)C12CCCC2)c1csc(N)n1)c1cc(=O)c(O)cn1O (stereo partly drawn) | 0.25 | 4.52 | 2 (≈ 3.51 µM) | 2 (≈ 3.51 µM) | 1 (≈ 1.75 µM) | 2 | 8 | 2 | 4 | 0.06 | 2 | 8 | 0.5 (≈ 0.876 µM) | 1 | 8 | 16 (≈ 28 µM) | 8 (≈ 14 µM) | 2 | 0.06 | 16 (≈ 28 µM) | Selectivity Index [21]: 2; MIC [22]: 0.25 µg/mL; Fh at 1 h, 0.1 µM [23]: 71.6%; MIC [24]: 16 µg/mL (≈ 28 µM); MIC [25]: 0.5 µg/mL (≈ 0.876 µM); CLint [26]: 5.59 mL/min/g; MIC [27]: 0.25 µg/mL; MIC [28]: 0.5 µg/mL; Selectivity Index [29]: 8; MIC [30]: 0.5 µg/mL (≈ 0.876 µM); Selectivity Index [31]: 8; Selectivity Index [32]: 8; MIC [33]: 8 µg/mL; MIC [34]: 0.5 µg/mL
2 | CC(C)C(O/N=C(\C(=O)N[C@@H]1C(=O)N(S(=O)(=O)O)[C@@H]1COC(N)=O)c1csc(N)n1)c1cc(=O)c(O)cn1O (stereo partly drawn) | 0.25 | 2.93 | 32 (≈ 54.3 µM) | 1 (≈ 1.7 µM) | 1 (≈ 1.7 µM) | 2 | 4 | 4 | 2 | 0.25 | 1 | 4 | 0.5 (≈ 0.848 µM) | 2 | 4 | 4 (≈ 6.78 µM) | 8 (≈ 13.6 µM) | 2 | 0.25 | 8 (≈ 13.6 µM) | Selectivity Index [21]: 2; MIC [22]: 8 µg/mL; Fh at 1 h, 0.1 µM [23]: 62.2%; MIC [24]: 4 µg/mL (≈ 6.78 µM); MIC [25]: 0.5 µg/mL (≈ 0.848 µM); CLint [26]: 3.41 mL/min/g; MIC [27]: 0.25 µg/mL; MIC [28]: 0.25 µg/mL; Selectivity Index [29]: 4; MIC [30]: 0.25 µg/mL (≈ 0.424 µM); Selectivity Index [31]: 1; Selectivity Index [32]: 4; MIC [33]: 4 µg/mL; MIC [34]: 0.125 µg/mL
